Data from paper PMC10558795 (Redox Biology, 2023).
Like-named read-outs stand apart in the source and are kept apart here.

Experiments:
STAT3 = assay: pSTAT3 and STAT3 expression in KYSE70 cells; assay type: cell-based, human; conditions: up to 10 μM
Method in brief: (§1)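 Nuclear and cytosolic fractions prepared with an extraction kit, or whole-cell lysates in RIPA buffer. Proteins separated by SDS-PAGE, transferred to nitrocellulose, blocked and probed with primary antibody overnight at 4 °C. Chemiluminescence detected on film and quantified by densitometry; band data as mean ± SD, Student's t-test.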

[1] = target: NRF2 ubiquitination (KYSE70) (Homo sapiens, UniProt Q16236, W24C); assay: NRF2-IP and ubiquitin western blotting in KYSE70 cells; assay type: cell-based; conditions: NRF2^Mut-KYSE70; PYR 10 μM, MIT 20 nM; presence or absence of MG132
Method in brief: (§2)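 Cells treated with test compound, then with or without MG132 (10 μM), lysed in RIPA buffer. Lysate precleared on protein G agarose 1 h at 4 °C, then incubated with 1 μg anti-NRF2 antibody overnight at 4 °C with rotation. Immunocomplexes captured on protein G agarose 1.5 h at 4 °C, washed, boiled in 2X SDS loading buffer at 95 °C for 5 min, and immunoblotted for ubiquitin.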

NQO1-YFP H1299 cells = assay: Cell viability; assay type: cell-based, human; conditions: Homo sapiens, NCI-H1299, read-out: Cell viability (IC50, μM)
Method in brief: (§3)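 NQO1-YFP H1299 reporter cells (YFP in NQO1 intron 1, constitutive mCherry) were seeded 1000/well in 384-well plates and cultured overnight. Primary screen: 1 μM compound in 0.1% DMSO, one well each, with CDDO 200 nM and 0.1% DMSO controls. Retests used 10-point serial dilutions from 10 µM in triplicate, with brusatol control. Imaged at 0, 24, 48, 64 h (YFP = NRF2 activity, mCherry = viability); IC₅₀ by curve fit.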

[2] = mice, i.p., cited from earlier work
[3] = system: mouse NRF2 target genes in the esophageal epithelium; assay: RNAseq of esophageal epithelium of Sox2CreER; assay type: in vivo; conditions: PYR given after tamoxifen induction
Method in brief: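 Sox2CreER;LSL-Nrf2^E79Q/+ mice induced with tamoxifen (75 mg/kg/day i.p., 5 days), then dosed orally with test compound in N-methyl-2-pyrrolidone:PEG300 (1:9). Part of forestomach resected at Week 1; esophageal epithelium harvested at sacrifice, Week 3. Total RNA sequenced; data normalized; overall NRF2 target-gene expression calculated at natural log scale.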

[4] = system: NRF2 and NQO1 expression in NRF2^Mut-KYSE180 cells; assay: Western blotting of NRF2 and NQO1 expression in KYSE180 cells; assay type: cell-based, human
Method in brief: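 NRF2-mutant KYSE180 cells (37 °C, 5% CO₂) treated with test compound; nuclear and cytosolic fractions prepared with a nuclear extraction kit. Proteins separated by SDS-PAGE onto nitrocellulose, primary antibody overnight at 4 °C, chemiluminescence on film. Bands quantified by densitometry, mean ± SD, Student's t-test.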

[5] = system: NRF2 expression in NRF2^WT-KYSE450 cells; assay: NRF2 expression in KYSE450 cells; assay type: cell-based, human
Method in brief: as §1

KYSE70 cells = assay: High-content cytotoxicity screen; assay type: cell-based, human; conditions: Homo sapiens, KYSE-70, 72 h, read-out: Cell proliferation (IC50, μM)
Method in brief: (§4)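 Cells were seeded at 1200/well in 384-well plates and cultured overnight. Test compound was added at […] serial dilution from 10 µM, in triplicate, for 3 days. Controls were 0.1% DMSO (negative), 30 µM benzethonium chloride and 0.1% Triton X-100 added just before staining (positive). Cells were stained with 0.5 µg/ml Hoechst and 100 nM YOYO1, four 4× images per well. Normalized total-cell and dead-cell percentages were fitted for IC₅₀.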

[6] = Pharmacokinetics of PYR in mice, i.p.; assay type: in vivo; conditions: 30 mg/kg/day; extrapolated from literature Cmax
NRF2 (NRF2^WT-KYSE450) = NRF2 (NRF2^WT-KYSE450) (Homo sapiens, UniProt Q16236); assay: CHX chase analysis of NRF2 half-life in KYSE450 cells; assay type: cell-based; conditions: PYR 10 μM, MIT 20 nM
Method in brief: (§5)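 Cells were grown in RPMI1640 GlutaMAX with 10% FBS and 1% penicillin/streptomycin at 37 °C, 5% CO₂. They were pre-incubated 4 h with test compound, then given 200 μg/ml cycloheximide to block protein synthesis. Cells were harvested at set time points after cycloheximide. Total lysates were run on SDS-PAGE and blotted for NRF2 and GAPDH, and band densities were used to calculate NRF2 half-life.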

[7] = system: NRF2 and NQO1 expression in NRF2^Mut-KYSE70 cells; assay: Western blotting of NRF2 and NQO1 expression in KYSE70 cells; assay type: cell-based, human; conditions: KYSE70 cells
Method in brief: as §1

KYSE180 cells = assay: High-content cytotoxicity screen; assay type: cell-based, human; conditions: Homo sapiens, KYSE-180, 72 h, read-out: Cell proliferation (IC50, μM)
Method in brief: as §4

[8] = system: NRF2 activity (NQO1-YFP signal, CDDO-activated); assay: High-throughput screen and dose response: NRF2 activity; assay type: cell-based, human; conditions: Homo sapiens, NCI-H1299, read-out: NRF2 inhibition (IC50, μM)
Method in brief: as §3

[9] = target: NRF2 ubiquitination (KYSE180) (Homo sapiens, UniProt Q16236, D77V); assay: NRF2-IP and ubiquitin western blotting in KYSE180 cells; assay type: cell-based; conditions: NRF2^Mut-KYSE180; PYR 10 μM, MIT 20 nM; presence or absence of MG132
Method in brief: as §2

DHFR = DHFR (Homo sapiens, UniProt P00374); assay: DHFR activity assay kit; assay type: biochemical; conditions: KYSE70 cells
Method in brief: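 Kit-based DHFR enzymatic assay followed by the decrease in A340nm over time; methotrexate 1 μM as reference DHFR inhibitor.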

[10] = humans, 50 mg/day, p.o., 3 weeks; cited from earlier work
NRF2 (NRF2^Mut-KYSE180) = NRF2 (NRF2^Mut-KYSE180) (Homo sapiens, UniProt Q16236, D77V); assay: CHX chase analysis of NRF2 half-life in KYSE180 cells; assay type: cell-based; conditions: PYR 10 μM, MIT 20 nM
Method in brief: as §5

NRF2-ARE binding = NRF2-ARE binding (Homo sapiens, UniProt Q16236, W24C); assay: ELISA-based TransAM NRF2-ARE binding assay with KYSE70 nuclear extracts
Method in brief: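 TransAM ELISA: nuclear extract from untreated KYSE70 cells (20 μg/well) added to wells containing ARE oligonucleotide. Test compound, competitor or mutated competitor added, then 1 h incubation with mild agitation and washing. Anti-NRF2 antibody 1 h, then HRP-conjugated secondary antibody and substrate; A450nm read.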

[11] = target: NRF2 ubiquitination (KYSE450) (Homo sapiens, UniProt Q16236); assay: NRF2-IP and ubiquitin western blotting in KYSE450 cells; assay type: cell-based; conditions: NRF2^WT-KYSE450; PYR 10 μM, MIT 20 nM; only in the presence of MG132
Method in brief: as §2

NRF2 (NRF2^Mut-KYSE180), sequence (Q16236 whole entry D77V): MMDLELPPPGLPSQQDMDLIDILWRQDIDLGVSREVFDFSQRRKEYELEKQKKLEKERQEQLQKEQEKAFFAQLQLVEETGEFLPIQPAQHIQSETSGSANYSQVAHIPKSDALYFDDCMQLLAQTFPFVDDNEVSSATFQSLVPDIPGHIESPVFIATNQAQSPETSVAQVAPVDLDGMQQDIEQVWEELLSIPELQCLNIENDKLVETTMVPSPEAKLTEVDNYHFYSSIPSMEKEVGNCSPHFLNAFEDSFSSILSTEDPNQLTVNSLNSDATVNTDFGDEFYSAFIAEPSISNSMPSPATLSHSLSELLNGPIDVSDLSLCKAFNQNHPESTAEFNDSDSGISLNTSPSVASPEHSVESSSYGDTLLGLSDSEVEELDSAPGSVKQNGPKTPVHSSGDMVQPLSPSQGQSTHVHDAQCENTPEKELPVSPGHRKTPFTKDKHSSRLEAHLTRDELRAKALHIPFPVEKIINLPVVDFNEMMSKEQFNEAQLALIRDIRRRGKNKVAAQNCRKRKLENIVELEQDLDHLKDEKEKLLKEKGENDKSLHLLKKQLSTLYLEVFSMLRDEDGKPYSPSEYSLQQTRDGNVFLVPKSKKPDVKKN
NRF2 ubiquitination (KYSE180), sequence (Q16236 whole entry D77V): as above
NRF2 ubiquitination (KYSE70), sequence (Q16236 whole entry W24C): as the sequence (Q16236 whole entry D77V) above, with W24C, V77D counted along it
NRF2-ARE binding, sequence (Q16236 whole entry W24C): as the sequence (Q16236 whole entry D77V) above, with W24C, V77D counted along it
DHFR, sequence (P00374 whole entry): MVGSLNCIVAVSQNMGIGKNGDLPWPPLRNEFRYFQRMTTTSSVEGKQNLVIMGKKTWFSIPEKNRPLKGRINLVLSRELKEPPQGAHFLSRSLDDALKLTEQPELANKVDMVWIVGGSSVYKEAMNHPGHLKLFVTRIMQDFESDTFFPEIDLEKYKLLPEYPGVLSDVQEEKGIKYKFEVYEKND
NRF2 (NRF2^WT-KYSE450), sequence (Q16236 whole entry): as the sequence (Q16236 whole entry D77V) above, with V77D counted along it
NRF2 ubiquitination (KYSE450), sequence (Q16236 whole entry): as the sequence (Q16236 whole entry D77V) above, with V77D counted along it

CCc1nc(N)nc(N)c1-c1ccc(Cl)cc1 [PYR, Pyrimethamine]
pSTAT3 and STAT3 expression (STAT3): did not significantly inhibit
NRF2 ubiquitination [1]: promoted NRF2 ubiquitination
IC50 (NQO1-YFP H1299 cells): 1.17 µM
Cmax ([2]; 12.5 mg/kg): 8.04 µM
Cmax ([2]; 25 mg/kg): 18.5 µM
Cmax ([2]; 50 mg/kg): 35.8 µM
Cmax ([2]; 75 mg/kg): 28.2 µM
Overall mRNA expression level of mouse NRF2 target genes in the esophageal epithelium [3]: significantly inhibited the overall mRNA expression level
Expression of nuclear NRF2 and cytoplasmic NQO1 [4]: inhibited the expression of nuclear NRF2 and cytoplasmic NQO1 in a dose- and time-dependent manner
NRF2 expression [5]: upregulated NRF2 expression
IC50 (KYSE70 cells): > 10 µM
Concentration expected in mouse tissues [6]: ~10 µM
Effect on NRF2 half-life (NRF2 (NRF2^WT-KYSE450)): not changed
Expression of nuclear NRF2 and cytoplasmic NQO1 [7]: inhibited the expression of nuclear NRF2 and cytoplasmic NQO1 in a dose- and time-dependent manner
IC50 (KYSE180 cells): > 10 µM
IC50 [8]: 0.23 µM
NRF2 ubiquitination [9]: promoted NRF2 ubiquitination
Concentration from which DHFR activity is significantly inhibited (DHFR): ≥ 5 µM
Cmax [10]: 8.28 µM
Effect on NRF2 half-life (NRF2 (NRF2^Mut-KYSE180)): shortened NRF2 half-life
NRF2-ARE binding activity (NRF2-ARE binding): did not observe any changes
NRF2 ubiquitination [11]: slightly promoted NRF2 ubiquitination
